# According to ChEMBL document CHEMBL1131092, “Prodrugs of anthracyclines for use in antibody-directed enzyme prodrug therapy” (J Med Chem, 1998):
# How the values were obtained:
# [1] = Half life period at 200 ug/mL concentration of prodrug in the presence of 0.1 ug/mL Beta-glucuronidase (Escherichia coli) in phosphate buffer; conditions: in vitro
# L1210 = assay: Inhibitory activity was measured against murine L1210 leukemia cells.; assay type: functional, cell-based; conditions: Mus musculus
# Outline: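 Exponentially growing L1210 cells in RPMI were exposed to a range of concentrations for 72 h (37 °C, 5% CO2), with quadruplicate wells and medium-only controls. MTT (2.5 mg/mL in PBS) was added at 65 h, and formazan was dissolved in DMSO after 7 more h. IC50 is 50% growth inhibition versus untreated control; replicate CV <15%.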
# Escherichia coli = assay: Half life period at 200 ug/mL concentration of prodrug in the presence of 1 ug/mL Beta-glucuronidase (Escherichia coli) in phosphate buffer; conditions: in vitro
smiles,measurement,setting,value
COc1cccc2c1C(=O)c1c(O)c3c(c(O)c1C2=O)C[C@@](O)(C(=O)CO)C[C@@H]3O[C@H]1C[C@@H](NC(=O)OCc2ccc(O[C@@H]3O[C@@H](C(=O)O)[C@@H](O)[C@H](O)[C@@H]3O)c([N+](=O)[O-])c2)[C@H](O)[C@H](C)O1,T1/2,[1],37 min
same,IC50,L1210,2.21 µM
COc1cccc2c1C(=O)c1c(O)c3c(c(O)c1C2=O)C[C@@](O)(C(=O)CO)C[C@@H]3O[C@H]1C[C@@H](NC(=O)OCc2cc([N+](=O)[O-])ccc2O[C@@H]2O[C@@H](C(=O)O)[C@@H](O)[C@H](O)[C@@H]2O)[C@H](O)[C@H](C)O1,T1/2,[1],216 min
same,IC50,L1210,16.6 µM
COc1cccc2c1C(=O)c1c(O)c3c(c(O)c1C2=O)C[C@@](O)(C(C)=O)C[C@@H]3O[C@H]1C[C@@H](NC(=O)OCc2ccc(O[C@@H]3O[C@@H](C(=O)O)[C@@H](O)[C@H](O)[C@@H]3O)cc2)[C@H](O)[C@H](C)O1,IC50,L1210,> 10 µM
COC(=O)[C@@H]1O[C@@H](Oc2ccccc2COC(=O)N[C@@H]2C[C@H](O[C@H]3C[C@](O)(C(C)=O)Cc4c(O)c5c(c(O)c43)C(=O)c3c(OC)cccc3C5=O)O[C@@H](C)[C@H]2O)[C@@H](OC(C)=O)[C@@H](OC(C)=O)[C@@H]1OC(C)=O,IC50,L1210,5.5 µM
COc1cccc2c1C(=O)c1c(O)c3c(c(O)c1C2=O)C[C@@](O)(C(=O)CO)C[C@@H]3O[C@H]1C[C@@H](NC(=O)OCc2cc(F)ccc2O[C@@H]2O[C@@H](C(=O)O)[C@@H](O)[C@H](O)[C@@H]2O)[C@H](O)[C@H](C)O1,T1/2,[1],30 min
same,IC50,L1210,31 µM
COc1cccc2c1C(=O)c1c(O)c3c(c(O)c1C2=O)C[C@@](O)(C(C)=O)C[C@@H]3O[C@H]1C[C@H](N)[C@H](O)[C@H](C)O1 [DAUNORUBICIN],IC50,L1210,0.03 µM
COc1cccc2c1C(=O)c1c(O)c3c(c(O)c1C2=O)C[C@@](O)(C(=O)CO)C[C@@H]3O[C@H]1C[C@@H](NC(=O)OCc2cc(Cl)ccc2O[C@@H]2O[C@@H](C(=O)O)[C@@H](O)[C@H](O)[C@@H]2O)[C@H](O)[C@H](C)O1,T1/2,Escherichia coli,30 min
same,T1/2,[1],> 240 min
same,IC50,L1210,16.6 µM
COc1cccc2c1C(=O)c1c(O)c3c(c(O)c1C2=O)C[C@@](O)(C(=O)CO)C[C@@H]3O[C@H]1C[C@@H](NC(=O)OCc2ccc(O[C@@H]3O[C@@H](C(=O)O)[C@@H](O)[C@H](O)[C@@H]3O)c(Cl)c2)[C@H](O)[C@H](C)O1,T1/2,[1],55 min
same,IC50,L1210,17 µM
COc1cccc2c1C(=O)c1c(O)c3c(c(O)c1C2=O)C[C@@](O)(C(=O)CO)C[C@@H]3O[C@H]1C[C@@H](NC(=O)OCc2ccc(O[C@@H]3O[C@@H](C(=O)O)[C@@H](O)[C@H](O)[C@@H]3O)c(F)c2)[C@H](O)[C@H](C)O1,T1/2,[1],26 min
same,IC50,L1210,8.8 µM
